Starred links: 1 amine or outer side, 2 acyl side, 3 side chain; linkers in the order of their positions; H or OH if unused. Positions of bridges follow the written chain, without caps; N, C: chain ends. Non-standard residues stand in square brackets, D forms with d. Residues, ends and D or L forms follow the SMILES beside them. Chains are numbered I, II in the order given. Actinocin(1to9) = Cc1c2oc3c(C)ccc(C(=O)[*:2])c3nc-2c(C(=O)[*:1])c(N)c1=O; NMeV = CN[C@H](C(=O)O)C(C)C; Sar = CNCC(=O)O

The subject of assay [1] is Jurkat. Nature of the assay: (§1) IC80 concentrations of the compounds were used in determining the inhibition of RNA synthesis using Jurkat T cells. The class given is functional, Homo sapiens.
In assay [2] the test system is Jurkat. Nature of the assay: (§2) IC80 concentrations of the compounds were used in determining the inhibition of protein synthesis using Jurkat T cells. The class given is functional, Homo sapiens.
For assay [3], the system named is Jurkat. The experiment in a line: (§3) Inhibitory concentration against Human Jurkat T cells. In kind it is functional, cell-based.
The test system of assay [4] is Jurkat. Described as §3. In kind it is functional.
The test system of assay [5] is CCRF-CEM. Nature of the assay: Inhibitory activity was tested against CEM cells. In kind it is functional, cell-based. The conditions noted are these: Homo sapiens.
For assay [6], the system named is CCRF-CEM. The experiment in a line: Average potency against CEM cells. In kind it is functional, Homo sapiens.
Assay [7] has as its system Tumor Cell line. The experiment in a line: Tested against human tumor cell lines, mean graph mid point values(MG MID) are determined. The class given is functional. The essentials: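 Panel of about 55 human tumor cell lines from nine cancer types: leukemia, melanoma, non-small-cell lung, colon, CNS, ovarian, renal, prostate and breast. Compounds were tested from 10⁻⁴ to 10⁻⁸ M, and the 50% growth-inhibitory concentration was found for each line.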

The subject of assay [8] is L1210. The experiment in a line: Average potency against L1210 cells. The class given is functional, Mus musculus.
The test system of assay [9] is MOLT-4. The experiment in a line: Average potency against Molt4/C8cells. In kind it is functional, Homo sapiens.
Assay [10] concerns MOLT-4. Nature of the assay: Inhibitory activity was tested against Molt4/C8 cells. In kind it is functional, cell-based. The conditions noted are these: Homo sapiens.
The test system of assay [11] is P388. Nature of the assay: Average potency against P388 cells. The class given is functional, Mus musculus.
Assay [12] relates to P388. The experiment in a line: Inhibitory activity was tested against P388 cells. In kind it is functional, cell-based. The conditions noted are these: Mus musculus.
For assay [13], the system named is L1210. The experiment in a line: Inhibitory activity was tested against L1210 cells. In kind it is functional, cell-based. The conditions noted are these: Mus musculus.
Assay [14] concerns Tumor Cell line. The assay is described as §3. The class given is functional, cell-based. The essentials: (§4)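 Human Jurkat T cells were exposed to compounds for 48 h. Viability was scored by nigrosin dye exclusion in place of trypan blue. IC50 and IC80 were derived from these counts.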
Assay [15] relates to Tumor Cell line. The description is as §3. The class given is functional. The essentials:
as §4

Assay [16] deals with Tumor Cell line. The description is as §1. The class given is functional, Homo sapiens.
The test system of assay [17] is Tumor Cell line. The description is as §2. The class given is functional, Homo sapiens.

Consider `Cc1c2oc3c(C)ccc(C(=O)N[C@@H]4C(=O)N[C@H](C(C)C)C(=O)N5CCC[C@H]5C(=O)N(C)CC(=O)N(C)[C@@H](C(C)C)C(=O)O[C@@H]4C)c3nc-2c(C(=O)N[C@@H]2C(=O)N[C@H](C(C)C)C(=O)N3CCC[C@H]3C(=O)N(C)CC(=O)N(C)[C@@H](C(C)C)C(=O)O[C@@H]2C)c(N)c1=O` [DACTINOMYCIN] (I: T[dV]P[Sar][NMeV] / II: T[dV]P[Sar][NMeV]; ester I:1-I:C, II:1-II:C; linker I:N-II:N via Actinocin(1to9)), for which the values for the Inhibition in the assay with Jurkat [1] and with Jurkat [2] were 63.2% and 51.8%, respectively. Further, inhibition in the assay on Jurkat [3] was half-maximal at 0.0045 µM (IC50). For the same compound, the 80% effect level in the assay on Jurkat [4] (IC80) was put at 0.0072 µM.

As for `Cc1ccc(/C=C2\CCCc3ccccc3C2=O)cc1`, the IC50 (as a rule, the concentration that gives 50% inhibition) in the assay with CCRF-CEM [5] is 11.4 µM; in the assay on Jurkat [3] it was 14.6 µM; in the assay on MOLT-4 [10] it was 21.3 µM; with P388 [12] it was 11.8 µM; in the assay with L1210 [13], 25 µM. Moreover, the AP came out at 47 µM in the assay with CCRF-CEM [6], 85.2 µM in the assay on L1210 [8], 66 µM with MOLT-4 [9] and 11.2 µM with P388 [11]. Besides, the Inhibition (usually the relative decrease from the control value, in per cent) stood at 84.2% in the assay on Jurkat [1] and 46.3% with Jurkat [2]. In addition, in the assay on Tumor Cell line [7], the “MG MID” value turned out to be 11.2 µM. It took 23.3 µM to reach the 80% level with Jurkat [4] (IC80).

`C[C@@H]1C[C@@H]([C@H](O)CC2CC(=O)NC(=O)C2)C(=O)[C@@H](C)C1` [CYCLOHEXIMIDE]: the Inhibition in the assay on Jurkat [1] turned out to be 93.3%; with Jurkat [2], 71.9%. This compound also registered an IC50 with Jurkat [3] of 0.93 µM. For the same compound, the 80% effect concentration (IC80) (in general, the concentration needed for an effect of 80%) in the assay on Jurkat [4] was 1.54 µM.

For the compound `COc1ccc(/C=C2\CCCc3ccccc3C2=O)cc1`, the IC50 came to 0.35 µM in the assay with CCRF-CEM [5]; 3.5 µM in the assay on Tumor Cell line [14]; 0.47 µM in the assay with MOLT-4 [10]; 1.6 µM with P388 [12]; 0.34 µM in the assay on L1210 [13]. Moreover, the AP with CCRF-CEM [6] was 47 µM; with L1210 [8] it was 85.2 µM; in the assay on MOLT-4 [9], 66 µM; in the assay with P388 [11], 11.2 µM. The same compound gave an 80% effect concentration (IC80) in the assay on Tumor Cell line [15] of 5.6 µM. Also, the Inhibition was 92.3% in the assay on Tumor Cell line [16] and 19.5% in the assay with Tumor Cell line [17]. The “MG MID” value in the assay on Tumor Cell line [7] was 0.269 µM.

As for `N[C@@H](Cc1ccc(N(CCCl)CCCl)cc1)C(=O)O`, the results for the Inhibition in the assay with Jurkat [1] and in the assay with Jurkat [2] were 85.1% and 30.5%, respectively. Moreover, the “MG MID” value in the assay on Tumor Cell line [7] came to 25.7 µM. The compound also displayed an IC50 with Jurkat [3] of 2.2 µM. The same compound showed an IC80 in the assay on Jurkat [4] of 3.52 µM.

As for `O=C1/C(=C/c2cccc(Br)c2)Cc2ccccc21`, the IC50 with CCRF-CEM [5] came to 32.4 µM; in the assay with MOLT-4 [10], 173 µM; in the assay with P388 [12], 21 µM; in the assay on L1210 [13] it was 43.3 µM. Also, the AP with CCRF-CEM [6] amounted to 155 µM; with L1210 [8] it was 127 µM; in the assay with MOLT-4 [9] it was 267 µM; with P388 [11], 42.9 µM. Also, the “MG MID” value in the assay on Tumor Cell line [7] turned out to be 46.7 µM.

For `COc1cccc(/C=C2\CCCCCC2=O)c1`, the IC50 in the assay with CCRF-CEM [5] was 128 µM; in the assay with MOLT-4 [10], 170 µM; in the assay on P388 [12], greater than 50 µM; in the assay on L1210 [13], 283 µM. The AP stood at 136 µM in the assay on CCRF-CEM [6], 227 µM in the assay with L1210 [8], 186 µM in the assay on MOLT-4 [9] and 34.5 µM in the assay with P388 [11]. For the same compound, the “MG MID” value in the assay on Tumor Cell line [7] turned out to be 85.1 µM.

Regarding `Cc1cccc(/C=C2\CCCCCC2=O)c1`, the half-maximal inhibitory concentration (IC50) in the assay on CCRF-CEM [5] came to 170 µM; in the assay with MOLT-4 [10], 228 µM; in the assay with P388 [12], 29.8 µM; with L1210 [13], 263 µM. In addition, the AP turned out to be 136 µM in the assay on CCRF-CEM [6], 227 µM in the assay with L1210 [8], 186 µM in the assay with MOLT-4 [9] and 34.5 µM in the assay on P388 [11]. In the assay with Tumor Cell line [7], the “MG MID” value stood at 81.3 µM.

These data come from ChEMBL document CHEMBL1132632, “Conformational and quantitative structure-activity relationship study of cytotoxic 2-arylidenebenzocycloalkanones” (J Med Chem, 1999).
